Assay results as given in ChEMBL document CHEMBL4138118, “Novel thioglycosyl analogs of glycosyltransferase substrates as antiviral compounds against classical swine fever virus and hepatitis C virus” (Eur J Med Chem, 2017).
Activity calls are given as the source filed them. No cut-off for these calls is given here.

Experiments:
[1] = system: Hepatitis C virus; test: Antiviral activity against HCV Jc1/JFH infected in human Huh7.5 cells assessed as reduction of pseudo-plaque formation after 72 hrs by immunoperoxidase monolayer assay; type: functional, organism-based, Hepacivirus hominis; settings: for IC50: Huh7.5, 72 h; for Activity: Hepacivirus hominis
Procedure, shortened: (§1)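 Huh-7.5 cells seeded at 1.5 × 10^4 per well, infected next day with Jc1/JFH HCVcc (genotype 2a) at MOI 0.1 for 3 h. Virus removed, medium with compound added; 72 h later cells fixed in cold methanol, permeabilized (0.5% Triton X-100), stained with anti-core antibody (1:300), HRP secondary. Pseudo-plaques counted by microscopy against untreated infected control; IC50 at 50% plaque reduction; three independent experiments.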

[2] = Cytotoxicity against human Huh7.5 cells assessed as reduction in cell viability after 72 hrs by MTT method; type: cell-based
[3] = Selectivity index, ratio of CC50 for Huh7.5 cells to IC50 for HCV Jc1/JFH; type: toxicity; settings: human, read-out: Ratio CC50/IC50
Procedure, shortened: (§2)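 Selectivity index is CC50/IC50, taken from the cell viability assay (SK6 by MTS, Huh-7.5 by MTT) and the matching pseudo-plaque reduction assay.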

[4] = system: Hepatitis C virus; test: Antiviral activity against HCV infected in human Huh7-J17 cells assessed as inhibition of viral RNA replication after 72 hrs by bright-glo luciferase reporter assay; type: functional, organism-based, Hepacivirus hominis
Procedure, shortened: (§3)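 Huh7-J17 replicon cells seeded in 96-well plates together with compound, DMSO or sofosbuvir and incubated 72 h. Cells lysed and luciferase read with Bright-Glo. Values expressed as % of DMSO-treated cells; IC50 from dose-response fit; three experiments.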

[5] = Cytotoxicity against human Huh7-J17 cells assessed as decrease in cell viability after 72 hrs by MTT assay; type: cell-based
Procedure, shortened: (§4)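 Uninfected Huh7-J17, Huh7-J20 or Huh-7.5 cells incubated with compound, then viability read by MTT. Time stated as 72 h for Huh7-J20 and Huh7-J17, and 48 h for Huh-7.5. Results expressed relative to DMSO-treated cells (100%); CC50 from the dose-response curve.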

[6] = system: Classical swine fever virus; test: Antiviral activity against CSFV infected in SK6 cells assessed as reduction of pseudo-plaque formation after 2 days by immunoperoxidase monolayer assay; type: functional, organism-based; settings: 48 h
[7] = Cytotoxicity against SK6 cells assessed as reduction in cell viability after 2 days by MTS method; type: cell-based, Sus scrofa; settings: pig; for Activity: 48 h; for CC50 at 48 h: SK6 cells
Procedure, shortened: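 SK6 viability by MTS (CellTiter 96 AQueous) assay; CC50 is the concentration reducing viability by 50%, taken from the dose-response curve.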

[8] = Selectivity index, ratio of CC50 for SK6 cells to IC50 for CSFV; type: toxicity; settings: pig, read-out: Ratio CC50/IC50; procedure, shortened: as §2
[9] = system: Classical swine fever virus; test: Inhibition of CSFV glycosyltransferase in SK6 cells assessed as downregulation of viral E2 levels under non-reducing condition after 48 hrs by Western blot method; type: cell-based
[10] = Effect on actin levels in SK6 cells at 3.75 to 30 uM under non-reducing condition after 48 hrs by Western blot method; type: ADME, cell-based, Sus scrofa; settings: pig
[11] = Effect on actin levels in human Huh7.5 cells at 3.12 to 75 uM under reducing condition after 48 hrs by Western blot method; type: ADME, cell-based
Procedure, shortened: (§5)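 Huh-7.5 cells infected with HCV (MOI 0.1), washed after 1–6 h, then treated with inhibitor. Lysed in RIPA buffer with protease inhibitors after 48 h (methods; legend gives 72 h p.i.). 20 µg protein run on reducing SDS-PAGE; Western blot probed with anti-E1 mAb (1:2000) and anti-actin (1:1000).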

[12] = system: Hepatitis C virus; test: (§6) Antiviral activity against HCV genotype 2a JFH1 infected in human Huh7-J20 cells assessed as inhibition of viral entry at 1.56 to 75 uM pretreated for 1 hr with cells followed by viral infection for 3 hrs and subsequent compound washout measured after 72 hrs by SEAP reporter assay; type: functional, organism-based; settings: Hepacivirus hominis, JFH-1
Procedure, shortened: (§7)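 Huh7-J20 SEAP reporter cells, infected with JFH-1 HCVcc, read-out SEAP chemiluminescence in supernatant after 72 h. Model 1: 1 h compound pretreatment, 3 h infection with compound, then compound-free medium. Model 2: same, with compound kept for the full 72 h. Model 3: 3 h infection, compound added afterwards only. DMSO control; three experiments.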

[13] = system: Hepatitis C virus; test: as §6, with “of complete” for “of”, “life cycle” for “entry”, “subsequent addition of fresh medium with” for “subsequent”, “compound” for “compound washout”; type: functional, organism-based; settings: Hepacivirus hominis, JFH-1; procedure, shortened: as §7
[14] = system: Hepatitis C virus; test: Antiviral activity against HCV genotype 2a JFH1 infected in human Huh7-J20 cells assessed as inhibition of viral RNA replication at 1.56 to 75 uM after 72 hrs by SEAP reporter assay; type: functional, organism-based; settings: Hepacivirus hominis, JFH-1; procedure, shortened: as §7
[15] = system: Hepatitis C virus; test: Antiviral activity against HCV genotype 2a JFH1 infected in human Huh7-J20 cells assessed as inhibition of viral assembly at 1.56 to 75 uM after 72 hrs by SEAP reporter assay; type: functional, organism-based; settings: Hepacivirus hominis, JFH-1; procedure, shortened: as §7
[16] = Cytotoxicity against human Huh7-J20 cells assessed as decrease in cell viability at 1.56 to 75 uM after 72 hrs by MTT assay; type: cell-based; procedure, shortened: as §4
[17] = system: Hepatitis C virus; test: Antiviral activity against HCV infected in human Huh7-J17 cells assessed as inhibition of viral RNA replication at 75 uM after 72 hrs by bright-glo luciferase reporter assay relative to control; type: functional, Hepacivirus hominis; procedure, shortened: as §3
[18] = system: Hepatitis C virus; test: Antiviral activity against HCV Jc1/JFH infected in human Huh7.5 cells assessed as downregulation of NS5B gene expression after 48 hrs by RT-PCR method; type: functional, organism-based; settings: Hepacivirus hominis
Procedure, shortened: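 Huh-7.5 cells infected with HCV (MOI 0.1) for 4 h, washed, then cultured with compound for 48 h. Total RNA isolated; 1 µg reverse-transcribed with an NS5B-specific reverse primer, then PCR for NS5B. Band densitometry expressed as % of untreated infected control.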

[19] = system: Classical swine fever virus; test: Antiviral activity against CSFV infected in SK6 cells assessed as reduction of pseudo-plaque formation at 9 uM after 2 days by immunoperoxidase monolayer assay relative to control; type: functional; set-up: scale not given: the % may be the effect or the level left
[20] = system: Hepatitis C virus; test: Antiviral activity against HCV Jc1/JFH infected in human Huh7.5 cells assessed as reduction of pseudo-plaque formation at 80 uM after 72 hrs by immunoperoxidase monolayer assay relative to control; type: functional, Hepacivirus hominis; set-up: scale not given: the % may be the effect or the level left; procedure, shortened: as §1
[21] = Effect on actin levels in SK6 cells at 2.5 to 10 uM under non-reducing condition after 48 hrs by Western blot method; type: ADME, cell-based, Sus scrofa; settings: pig
[22] = Effect on actin levels in human Huh7.5 cells at 6.25 to 100 uM under reducing condition after 48 hrs by Western blot method; type: ADME, cell-based; procedure, shortened: as §5

Row | SMILES | IC50 [1] [µM] | CC50 at 72 h [2] [µM] | selectivity ratio [3] | IC50 [6] [µM] | Activity [7] | CC50 at 48 h [7] [µM] | selectivity ratio [8] | other results
1 | CC(C)OC(=O)[C@H](C)N[P@](=O)(OC[C@H]1O[C@@H](n2ccc(=O)[nH]c2=O)[C@](C)(F)[C@@H]1O)Oc1ccccc1 [SOFOSBUVIR] | 0.26 | 31 | 119 | – | – | – | – | IC50 [4]: 0.028 µM; CC50 at 72 h [5]: 23.5 µM
2 | CC(=O)OC[C@H]1O[C@@H](Sc2ccc(NC(=O)CCC(=O)OC[C@H]3O[C@@H](n4ccc(=O)[nH]c4=O)[C@@H]4OC(C)(C)O[C@@H]43)cn2)[C@H](OC(C)=O)[C@@H](OC(C)=O)[C@@H]1OC(C)=O | 231 | 328 | 1.4 | 103 | Dose-dependent effect | 207 | 2 | –
3 | CC(=O)OC[C@H]1O[C@@H](Sc2ccc(NC(=O)CCC(=O)OC[C@H]3O[C@@H](n4ccc(=O)[nH]c4=O)[C@@H]4OC(C)(C)O[C@@H]43)cn2)[C@H](OC(C)=O)[C@@H](OC(C)=O)[C@H]1OC(C)=O | 213 | 340 | 1.6 | 49 | Dose-dependent effect | 194 | 4 | –
4 | CC(=O)OC[C@H]1O[C@@H](Sc2ccc(NC(=O)[C@H]3O[C@@H](n4ccc(=O)[nH]c4=O)[C@H](O)[C@@H]3O)cn2)[C@H](OC(C)=O)[C@@H](OC(C)=O)[C@@H]1OC(C)=O | 373 | 402 | 1.1 | 320 | Dose-dependent effect | 350 | 1.1 | –
5 | O=C(Nc1ccc(S[C@@H]2O[C@H](CO)[C@@H](O)[C@H](O)[C@H]2O)nc1)[C@H]1O[C@@H](n2ccc(=O)[nH]c2=O)[C@H](O)[C@@H]1O | 402 | 420 | 1.05 | 370 | Dose-dependent effect | 380 | 1 | –
6 | CC(=O)OC[C@H]1O[C@@H](Sc2ccc(NC(=O)[C@H]3O[C@@H](n4ccc(=O)[nH]c4=O)[C@@H]4OC(C)(C)O[C@@H]43)cn2)[C@H](OC(C)=O)[C@@H](OC(C)=O)[C@H]1OC(C)=O | 271 | 312 | 1.2 | > 299 | Dose-dependent effect | > 353 | > 1.2 | –
7 | CC(=O)OC[C@H]1O[C@@H](Sc2ccc(NC(=O)[C@H]3O[C@@H](n4ccc(=O)[nH]c4=O)[C@H](O[Si](C)(C)C(C)(C)C)[C@@H]3O[Si](C)(C)C(C)(C)C)cn2)[C@H](OC(C)=O)[C@@H](OC(C)=O)[C@H]1OC(C)=O | 7 | 173 | 24.7 | 6 | Dose-dependent effect | 151 | 25.2 | Activity [1]: Dose-dependent effect; inhibition [9]: Dose-dependent effect; Activity [10]: Non-Toxic; Activity [11]: Non-Toxic; inhibition [12]: inactive; inhibition [13]: Active; inhibition [14]: Active; inhibition [15]: Active; Activity [16]: Non-Toxic; inhibition at 75 µM [17]: 90%; IC50 [4]: 3.74 µM; CC50 at 72 h [5]: 245 µM; Activity [18]: Dose-dependent effect
8 | CC(C)(C)[Si](C)(C)OC[C@H]1O[C@@H](Sc2ccc(NC(=O)[C@H]3O[C@@H](n4ccc(=O)[nH]c4=O)[C@H](O[Si](C)(C)C(C)(C)C)[C@@H]3O[Si](C)(C)C(C)(C)C)cn2)[C@H](OC(=O)c2ccccc2)[C@@H](OC(=O)c2ccccc2)[C@@H]1OC(=O)c1ccccc1 | > 236 | > 270 | > 1.1 | 97 | Dose-dependent effect | 186 | 1.9 | –
9 | CC(=O)OC[C@H]1O[C@@H](Sc2ccc(NC(=O)[C@H]3O[C@@H](n4ccc(=O)[nH]c4=O)[C@@H]4OC(C)(C)O[C@@H]43)cn2)[C@H](OC(C)=O)[C@@H](OC(C)=O)[C@@H]1OC(C)=O | 244 | 271 | 1.1 | > 325 | Dose-dependent effect | > 380 | > 1.2 | –
10 | CC(=O)OC[C@H]1O[C@@H](Sc2ccc(NC(=O)[C@H]3O[C@@H](n4ccc(=O)[nH]c4=O)[C@H](O[Si](C)(C)C(C)(C)C)[C@@H]3O[Si](C)(C)C(C)(C)C)cn2)[C@H](OC(C)=O)[C@@H](OC(C)=O)[C@@H]1OC(C)=O | 7 | 135 | 19.3 | 3 | Dose-dependent effect | 86 | 28.7 | Activity [1]: Dose-dependent effect; Activity [19]: >90%; Activity [20]: >90%; inhibition [9]: Dose-dependent effect; Activity [21]: Non-Toxic; Activity [22]: Non-Toxic; inhibition [12]: inactive; inhibition [13]: Active; inhibition [14]: Active; inhibition [15]: Active; Activity [16]: Non-Toxic; inhibition at 75 µM [17]: 90%; IC50 [4]: 4 µM; CC50 at 72 h [5]: 185 µM; Activity [18]: Dose-dependent effect
11 | CC(=O)OC[C@H]1O[C@@H](Sc2ccc(NC(=O)CCC(=O)OC[C@H]3O[C@@H](n4ccc(=O)n(C(=O)c5ccccc5)c4=O)[C@H](O[Si](C)(C)C(C)(C)C)[C@@H]3O[Si](C)(C)C(C)(C)C)cn2)[C@H](OC(C)=O)[C@@H](OC(C)=O)[C@@H]1OC(C)=O | 45 | 71 | 1.6 | 13 | Dose-dependent effect | 45 | 3.5 | –
